Each block holds one compound with its values, some of them ahead of it. The source made the active and inactive calls. No cut-off for these calls is given here.
How the values were obtained:
[1] = target: Dipeptidyl peptidase 4 (Homo sapiens, UniProt P27487); test: Inhibition of DPP4 after 20 mins by fluorescence assay
[2] = target: Voltage-gated inwardly rectifying potassium channel KCNH2 (Homo sapiens, UniProt Q12809); test: Inhibition of human ERG expressed in HEK293 cells after 3 hrs by nonradioactive rubidium efflux assay; format: cell-based; details: hek293, 3 h
Voltage-gated inwardly rectifying potassium channel KCNH2, sequence (Q12809 whole entry): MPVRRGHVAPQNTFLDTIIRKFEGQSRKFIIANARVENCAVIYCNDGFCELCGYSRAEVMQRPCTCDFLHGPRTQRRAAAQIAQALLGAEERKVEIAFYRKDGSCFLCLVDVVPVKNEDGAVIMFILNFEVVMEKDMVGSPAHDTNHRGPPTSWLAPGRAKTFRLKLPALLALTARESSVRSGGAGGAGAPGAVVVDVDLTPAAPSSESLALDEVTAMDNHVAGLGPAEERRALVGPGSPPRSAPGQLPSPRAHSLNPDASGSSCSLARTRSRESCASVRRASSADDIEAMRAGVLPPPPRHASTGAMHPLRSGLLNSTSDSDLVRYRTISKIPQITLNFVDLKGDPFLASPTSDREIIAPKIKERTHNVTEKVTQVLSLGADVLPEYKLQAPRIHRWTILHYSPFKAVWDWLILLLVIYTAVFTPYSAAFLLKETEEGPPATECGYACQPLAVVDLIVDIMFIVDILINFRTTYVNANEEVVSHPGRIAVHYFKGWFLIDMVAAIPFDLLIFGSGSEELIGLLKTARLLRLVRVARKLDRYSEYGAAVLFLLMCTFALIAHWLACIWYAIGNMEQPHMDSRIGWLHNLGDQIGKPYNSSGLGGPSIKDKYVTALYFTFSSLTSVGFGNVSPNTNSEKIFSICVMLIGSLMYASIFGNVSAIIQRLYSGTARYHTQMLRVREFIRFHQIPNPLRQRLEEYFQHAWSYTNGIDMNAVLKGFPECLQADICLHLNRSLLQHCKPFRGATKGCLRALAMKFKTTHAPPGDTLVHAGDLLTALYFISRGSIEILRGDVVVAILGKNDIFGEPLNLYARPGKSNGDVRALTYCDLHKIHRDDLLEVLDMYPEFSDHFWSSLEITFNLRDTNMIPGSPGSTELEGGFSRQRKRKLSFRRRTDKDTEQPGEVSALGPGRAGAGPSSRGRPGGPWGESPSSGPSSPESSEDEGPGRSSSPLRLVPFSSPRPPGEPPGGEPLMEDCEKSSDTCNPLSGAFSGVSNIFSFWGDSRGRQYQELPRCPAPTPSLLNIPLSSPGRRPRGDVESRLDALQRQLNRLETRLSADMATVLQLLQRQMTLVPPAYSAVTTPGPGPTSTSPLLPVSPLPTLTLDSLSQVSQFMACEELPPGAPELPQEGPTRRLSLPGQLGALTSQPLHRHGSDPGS

[3] = target: Dipeptidyl peptidase 9 (Homo sapiens, UniProt Q86TI2); test: Inhibition of DPP9 after 20 mins by fluorescence assay
Dipeptidyl peptidase 9, sequence (Q86TI2 whole entry): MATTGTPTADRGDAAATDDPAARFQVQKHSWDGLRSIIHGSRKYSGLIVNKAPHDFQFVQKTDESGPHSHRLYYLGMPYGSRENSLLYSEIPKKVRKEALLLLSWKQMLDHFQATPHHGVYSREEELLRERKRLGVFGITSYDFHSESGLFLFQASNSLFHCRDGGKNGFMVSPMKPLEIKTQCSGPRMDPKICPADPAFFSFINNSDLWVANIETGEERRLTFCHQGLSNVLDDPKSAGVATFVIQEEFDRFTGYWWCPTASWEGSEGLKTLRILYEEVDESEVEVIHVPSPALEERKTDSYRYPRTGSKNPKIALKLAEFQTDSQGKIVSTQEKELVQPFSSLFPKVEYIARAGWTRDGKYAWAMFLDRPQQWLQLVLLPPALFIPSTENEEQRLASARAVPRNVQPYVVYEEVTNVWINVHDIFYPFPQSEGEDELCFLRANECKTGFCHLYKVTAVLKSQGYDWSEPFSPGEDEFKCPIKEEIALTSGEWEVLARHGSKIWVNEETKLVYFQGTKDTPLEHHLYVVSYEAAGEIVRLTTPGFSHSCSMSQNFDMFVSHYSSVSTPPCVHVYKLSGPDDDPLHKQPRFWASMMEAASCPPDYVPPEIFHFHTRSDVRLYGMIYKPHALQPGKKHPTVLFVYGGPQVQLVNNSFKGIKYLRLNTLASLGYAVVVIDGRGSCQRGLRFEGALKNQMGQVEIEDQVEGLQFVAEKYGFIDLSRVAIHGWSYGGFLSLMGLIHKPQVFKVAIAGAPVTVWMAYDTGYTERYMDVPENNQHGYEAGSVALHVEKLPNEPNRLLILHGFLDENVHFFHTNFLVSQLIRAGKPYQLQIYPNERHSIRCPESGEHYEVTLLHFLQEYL
How it was run: (§1)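 Enzyme and inhibitor were preincubated for 10 min at room temperature in 50 mM Tris pH 7.5 with 0.1% BSA. The reaction was started with Gly-Pro-AMC and run for 20 min at room temperature. IC50 is the mean of three separate experiments, from curve fitting.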

[4] = target: Dipeptidyl peptidase 8 (Homo sapiens, UniProt Q6V1X1); test: Inhibition of DPP8 after 20 mins by fluorescence assay; how it was run: as §1
Dipeptidyl peptidase 8, sequence (Q6V1X1 whole entry): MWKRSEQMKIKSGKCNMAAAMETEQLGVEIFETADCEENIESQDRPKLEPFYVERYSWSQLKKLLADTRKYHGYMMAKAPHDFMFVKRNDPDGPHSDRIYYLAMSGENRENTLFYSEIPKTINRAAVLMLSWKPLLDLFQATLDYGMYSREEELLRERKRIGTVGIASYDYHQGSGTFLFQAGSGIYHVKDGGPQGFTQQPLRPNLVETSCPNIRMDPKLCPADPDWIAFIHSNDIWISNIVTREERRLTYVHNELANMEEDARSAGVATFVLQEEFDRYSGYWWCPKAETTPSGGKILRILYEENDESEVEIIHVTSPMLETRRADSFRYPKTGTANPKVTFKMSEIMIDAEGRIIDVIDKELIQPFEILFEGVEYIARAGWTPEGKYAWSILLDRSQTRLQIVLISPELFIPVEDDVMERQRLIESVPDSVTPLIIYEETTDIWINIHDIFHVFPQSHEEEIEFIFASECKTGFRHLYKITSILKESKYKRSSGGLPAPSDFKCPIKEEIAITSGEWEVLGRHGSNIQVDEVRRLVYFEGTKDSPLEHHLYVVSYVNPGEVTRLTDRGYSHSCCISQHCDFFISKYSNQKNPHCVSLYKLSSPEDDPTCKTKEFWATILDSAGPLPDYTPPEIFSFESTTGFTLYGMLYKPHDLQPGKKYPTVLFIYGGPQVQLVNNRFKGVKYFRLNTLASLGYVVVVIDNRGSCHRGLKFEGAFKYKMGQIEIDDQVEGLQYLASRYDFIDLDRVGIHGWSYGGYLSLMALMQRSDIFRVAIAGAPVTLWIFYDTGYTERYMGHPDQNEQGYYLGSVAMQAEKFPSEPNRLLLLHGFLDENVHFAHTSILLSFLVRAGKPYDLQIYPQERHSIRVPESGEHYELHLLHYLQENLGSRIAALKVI

[5] = AUC (0 to t) in Sprague-Dawley rat at 10 mg/kg, iv; format: ADME, organism-based; design: dose 10 mg/kg, route intravenous; details: plasma
[6] = Half life in Beagle dog at 10 mg/kg, iv; format: ADME, organism-based, Canis lupus familiaris; design: dose 10 mg/kg, route intravenous; details: in vivo
[7] = Plasma clearance in Beagle dog at 20 mg/kg, po; format: ADME, organism-based, Canis lupus familiaris; design: dose 20 mg/kg, route oral
[8] = Half life in Sprague-Dawley rat at 10 mg/kg, iv; format: ADME, organism-based; design: dose 10 mg/kg, route intravenous; details: in vivo
[9] = Cmax in Sprague-Dawley rat at 10 mg/kg, iv; format: ADME, organism-based; design: dose 10 mg/kg, route intravenous; details: in vivo
[10] = Half life in Sprague-Dawley rat at 20 mg/kg, po; format: ADME, organism-based; design: dose 20 mg/kg, route oral; details: in vivo
[11] = Cmax in Beagle dog at 20 mg/kg, po; format: ADME, organism-based, Canis lupus familiaris; design: dose 20 mg/kg, route oral; details: in vivo
[12] = Cmax in Beagle dog at 10 mg/kg, iv; format: ADME, organism-based, Canis lupus familiaris; design: dose 10 mg/kg, route intravenous; details: in vivo
[13] = Mean residence time in Sprague-Dawley rat at 20 mg/kg, po; format: ADME, organism-based; design: dose 20 mg/kg, route oral; details: in vivo
[14] = system: Mus musculus; test: Antidiabetic activity in C57BL/6J mouse high-fat diet model assessed as reduction in glucose AUC (0 to 120) at 3 mg/kg, po pretreated 30 mins before glucose challenge measured by oral glucose tolerance test; format: functional, organism-based; design: dose 3 mg/kg
[15] = Tmax in Sprague-Dawley rat at 20 mg/kg, po; format: ADME, organism-based; design: dose 20 mg/kg, route oral; details: in vivo
[16] = Tmax in Sprague-Dawley rat at 10 mg/kg, iv; format: ADME, organism-based; design: dose 10 mg/kg, route intravenous; details: in vivo
[17] = Oral bioavailability in Beagle dog at 20 mg/kg; format: ADME, organism-based, Canis lupus familiaris; details: in vivo
[18] = AUC (0 to t) in Beagle dog at 10 mg/kg, iv; format: ADME, organism-based, Canis lupus familiaris; design: dose 10 mg/kg, route intravenous; details: plasma
[19] = Mean residence time in Beagle dog at 20 mg/kg, po; format: ADME, organism-based, Canis lupus familiaris; design: dose 20 mg/kg, route oral; details: in vivo
[20] = Oral bioavailability in Sprague-Dawley rat at 20 mg/kg; format: ADME, organism-based; details: in vivo
[21] = system: Rattus norvegicus; test: AUC (0 to t) in Sprague-Dawley rat at 20 mg/kg, po; format: ADME, organism-based, Plasma; design: dose 20 mg/kg, route oral; details: in vivo
[22] = Mean residence time in Beagle dog at 10 mg/kg, iv; format: ADME, organism-based, Canis lupus familiaris; design: dose 10 mg/kg, route intravenous; details: in vivo
[23] = Tmax in Beagle dog at 20 mg/kg, po; format: ADME, organism-based, Canis lupus familiaris; design: dose 20 mg/kg, route oral; details: in vivo
[24] = Plasma clearance in Beagle dog at 10 mg/kg, iv; format: ADME, organism-based, Canis lupus familiaris; design: dose 10 mg/kg, route intravenous
[25] = AUC (0 to t) in Beagle dog at 20 mg/kg, po; format: ADME, organism-based, Canis lupus familiaris; design: dose 20 mg/kg, route oral; details: plasma
[26] = Cmax in Sprague-Dawley rat at 20 mg/kg, po; format: ADME, organism-based; design: dose 20 mg/kg, route oral; details: in vivo
[27] = system: Mus musculus; test: Antidiabetic activity in ICR mouse assessed as reduction of serum DPP4 activity at 3 mg/kg, po; format: functional, organism-based; design: dose 3 mg/kg
How it was run: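 Compound was given orally at 3 mg/kg, or vehicle, with n = 5 per group. Serum was mixed with 80 mM MgCl2 for 5 min at room temperature, then 0.1 mM Gly-Pro-AMC and buffer were added. Fluorescence (ex 380 nm, em 460 nm) was read every 3 min over 18 min, and serum DPP-IV specific activity was calculated from these reads.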

[28] = Mean residence time in Sprague-Dawley rat at 10 mg/kg, iv; format: ADME, organism-based; design: dose 10 mg/kg, route intravenous; details: in vivo
[29] = Plasma clearance in Sprague-Dawley rat at 10 mg/kg, iv; format: ADME, organism-based; design: dose 10 mg/kg, route intravenous
[30] = Tmax in Beagle dog at 10 mg/kg, iv; format: ADME, organism-based, Canis lupus familiaris; design: dose 10 mg/kg, route intravenous; details: in vivo
[31] = Half life in Beagle dog at 20 mg/kg, po; format: ADME, organism-based, Canis lupus familiaris; design: dose 20 mg/kg, route oral; details: in vivo

Dipeptidyl peptidase 4, sequence (P27487 whole entry): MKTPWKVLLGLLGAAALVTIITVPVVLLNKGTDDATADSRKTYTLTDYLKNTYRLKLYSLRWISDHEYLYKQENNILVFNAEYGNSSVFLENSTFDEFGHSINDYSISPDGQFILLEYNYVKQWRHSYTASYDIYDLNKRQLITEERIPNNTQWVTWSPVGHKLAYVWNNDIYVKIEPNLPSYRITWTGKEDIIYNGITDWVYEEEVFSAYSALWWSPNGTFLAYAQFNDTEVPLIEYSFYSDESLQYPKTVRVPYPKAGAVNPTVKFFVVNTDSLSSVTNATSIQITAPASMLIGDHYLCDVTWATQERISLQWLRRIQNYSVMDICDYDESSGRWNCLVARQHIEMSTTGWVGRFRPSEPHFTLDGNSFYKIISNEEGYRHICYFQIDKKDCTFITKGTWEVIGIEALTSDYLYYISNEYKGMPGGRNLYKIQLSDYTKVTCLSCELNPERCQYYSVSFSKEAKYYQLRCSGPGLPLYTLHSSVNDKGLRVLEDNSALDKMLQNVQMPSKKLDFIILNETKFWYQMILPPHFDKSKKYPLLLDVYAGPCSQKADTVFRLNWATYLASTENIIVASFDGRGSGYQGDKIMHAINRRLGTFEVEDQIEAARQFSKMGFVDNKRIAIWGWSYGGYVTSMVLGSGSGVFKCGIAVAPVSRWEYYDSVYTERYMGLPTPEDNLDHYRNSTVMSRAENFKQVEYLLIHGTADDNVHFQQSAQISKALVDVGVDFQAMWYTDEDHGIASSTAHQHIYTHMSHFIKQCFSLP

Structure (SMILES): N#Cc1ccccc1Cn1c(N2CCC[C@@H](N)C2)nc2sccc2c1=O
IC50 [1]: 0.00087 µM
Activity [2]: 484.6 µM
IC50 [3]: > 25 µM
IC50 [4]: > 25 µM

Structure (SMILES): Cc1csc2c(=O)n(Cc3ccccc3C#N)c(N3CCC[C@@H](N)C3)nc12
IC50 [1]: 0.00172 µM
Activity [2]: 203.5 µM
IC50 [3]: > 25 µM
IC50 [4]: > 25 µM

Structure (SMILES): N#Cc1ccccc1Cn1c(N2CCC[C@@H](N)C2)nc2ccsc2c1=O
AUC(0-t) [5]: 1480 ng·h/mL
half-life [6]: 10.1 h
CL/F [7]: 11.5 mL/min/kg
half-life [8]: 5.9 h
IC50 [1]: 0.00033 µM
Cmax [9]: 1230 ng/mL
half-life [10]: 7 h
Cmax [11]: 2070 ng/mL
Cmax [12]: 5750 ng/mL
MRT [13]: 6.7 h
Activity [14]: Active
Tmax [15]: 0.59 h
Tmax [16]: 2.4 min
bioavailability [17]: 42.3%
AUC(0-t) [18]: 13300 ng·h/mL
MRT [19]: 9 h
Activity [2]: 517.4 µM
bioavailability [20]: 23.7%
AUC [21]: 690 ng·h/mL
IC50 [3]: > 25 µM
MRT [22]: 6 h
Tmax [23]: 0.91 h
clearance [24]: 22.2 mL/min/kg
AUC(0-t) [25]: 11200 ng·h/mL
Cmax [26]: 170 ng/mL
IC50 [4]: > 25 µM
Activity [27]: Active
MRT [28]: 2.7 h
clearance [29]: 116 mL/min/kg
Tmax [30]: 6 min
half-life [31]: 11.3 h

The next lines start with results.

IC50 [1]: 0.00132 µM
IC50 [3]: > 25 µM
IC50 [4]: > 25 µM
Structure (SMILES): Cc1csc2nc(N3CCC[C@@H](N)C3)n(Cc3ccccc3C#N)c(=O)c12
Activity [2]: 376.3 µM

IC50 [1]: 0.0888 µM
IC50 [3]: > 25 µM
IC50 [4]: > 25 µM
Structure (SMILES): N#Cc1ccccc1Cn1c(N2CCC[C@@H](N)C2)nc2scc(C(F)(F)F)c2c1=O
